{
  "source": "ChEMBL document CHEMBL1681713",
  "about": "“Lead detoxification activities and ADMET hepatotoxicities of a class of novel 5-(1-carbonyl-L-amino-acid)-2,2-dimethyl-[1,3]dithiolane-4-carboxylic acids” (Bioorg Med Chem Lett, 2011)",
  "key": {"Brain [1]": {"test_system": "Brain", "assay": "Toxicity in mouse assessed as effect on iron level in brain per gram of organ at 0.4 mmol/kg, ip qd for 5 days", "assay_type": "organism-based", "details": "in vivo, 120 h"}, "Femur [2]": {"test_system": "Femur", "assay": "Detoxification activity against lead-induced toxicity in mouse assessed as reduction lead level in femurs per gram of organ at 0.4 mmol/kg, ip qd for 5 days measured 24 hrs last post dose by synchrotron X-ray fluorescence analysis", "assay_type": "functional", "outline": "(§1)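 Lead-loaded mice were given normal saline vehicle (negative control) or test agent at 0.2, 0.4 or 0.6 mmol/kg. Lead was measured in liver, kidney, left femur and brain and reported as mean ± SD µg Pb/g organ against the NS group.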"}, "Brain [3]": {"test_system": "Brain", "assay": "Detoxification activity against lead-induced toxicity in mouse assessed as reduction lead level in brain per gram of organ at 0.4 mmol/kg, ip qd for 5 days measured 24 hrs last post dose by synchrotron X-ray fluorescence analysis", "assay_type": "functional", "outline": "as §1"}, "Kidney [4]": {"test_system": "Kidney", "assay": "Detoxification activity against lead-induced toxicity in mouse assessed as reduction lead level in kidney per gram of organ at 0.4 mmol/kg, ip qd for 5 days measured 24 hrs last post dose by synchrotron X-ray fluorescence analysis", "assay_type": "functional", "outline": "as §1"}, "Liver [5]": {"test_system": "Liver", "assay": "Detoxification activity against lead-induced toxicity in mouse assessed as reduction lead level in liver per gram of organ at 0.4 mmol/kg, ip qd for 5 days measured 24 hrs last post dose by synchrotron X-ray fluorescence analysis", "assay_type": "functional", "outline": "as §1"}, "[6]": {"assay": "Detoxification activity against lead-induced toxicity in mouse assessed as reduction lead level in feces at 0.4 mmol/kg, ip qd for 5 days measured 24 hrs last post dose by synchrotron X-ray fluorescence analysis", "assay_type": "functional", "outline": "(§2)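 Lead-loaded mice were given normal saline vehicle, DL-penicillamine or NaDMS (positive controls), or test agent, each at 0.4 mmol/kg; n = 12 per group. Lead was measured in feces and urine and reported as mean ± SD µg Pb/g excrement against the NS group.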"}, "[7]": {"assay": "Detoxification activity against lead-induced toxicity in mouse assessed as reduction lead level in urine at 0.4 mmol/kg, ip qd for 5 days measured 24 hrs last post dose by synchrotron X-ray fluorescence analysis", "assay_type": "functional", "outline": "as §2"}, "Femur [8]": {"test_system": "Femur", "assay": "Detoxification activity against lead-induced toxicity in mouse assessed as reduction lead level in femurs per gram of organ at 0.6 mmol/kg, ip qd for 5 days measured 24 hrs last post dose by synchrotron X-ray fluorescence analysis", "assay_type": "functional", "outline": "as §1"}, "Femur [9]": {"test_system": "Femur", "assay": "Detoxification activity against lead-induced toxicity in mouse assessed as reduction lead level in femurs per gram of organ at 0.2 mmol/kg, ip qd for 5 days measured 24 hrs last post dose by synchrotron X-ray fluorescence analysis", "assay_type": "functional", "outline": "as §1"}, "Brain [10]": {"test_system": "Brain", "assay": "Detoxification activity against lead-induced toxicity in mouse assessed as reduction lead level in brain per gram of organ at 0.6 mmol/kg, ip qd for 5 days measured 24 hrs last post dose by synchrotron X-ray fluorescence analysis", "assay_type": "functional", "outline": "as §1"}, "Brain [11]": {"test_system": "Brain", "assay": "Detoxification activity against lead-induced toxicity in mouse assessed as reduction lead level in brain per gram of organ at 0.2 mmol/kg, ip qd for 5 days measured 24 hrs last post dose by synchrotron X-ray fluorescence analysis", "assay_type": "functional", "outline": "as §1"}, "Kidney [12]": {"test_system": "Kidney", "assay": "Detoxification activity against lead-induced toxicity in mouse assessed as reduction lead level in kidney per gram of organ at 0.6 mmol/kg, ip qd for 5 days measured 24 hrs last post dose by synchrotron X-ray fluorescence analysis", "assay_type": "functional", "outline": "as §1"}, "Kidney [13]": {"test_system": "Kidney", "assay": "Detoxification activity against lead-induced toxicity in mouse assessed as reduction lead level in kidney per gram of organ at 0.2 mmol/kg, ip qd for 5 days measured 24 hrs last post dose by synchrotron X-ray fluorescence analysis", "assay_type": "functional", "outline": "as §1"}, "Liver [14]": {"test_system": "Liver", "assay": "Detoxification activity against lead-induced toxicity in mouse assessed as reduction lead level in liver per gram of organ at 0.6 mmol/kg, ip qd for 5 days measured 24 hrs last post dose by synchrotron X-ray fluorescence analysis", "assay_type": "functional", "outline": "as §1"}, "Liver [15]": {"test_system": "Liver", "assay": "Detoxification activity against lead-induced toxicity in mouse assessed as reduction lead level in liver per gram of organ at 0.2 mmol/kg, ip qd for 5 days measured 24 hrs last post dose by synchrotron X-ray fluorescence analysis", "assay_type": "functional", "outline": "as §1"}, "Brain [16]": {"test_system": "Brain", "assay": "Toxicity in mouse assessed as effect on copper level in brain per gram of organ at 0.4 mmol/kg, ip qd for 5 days", "assay_type": "organism-based", "details": "in vivo, 120 h"}, "Brain [17]": {"test_system": "Brain", "assay": "Toxicity in mouse assessed as effect on zinc level in brain per gram of organ at 0.4 mmol/kg, ip qd for 5 days", "assay_type": "organism-based", "details": "in vivo, 120 h"}, "Brain [18]": {"test_system": "Brain", "assay": "Toxicity in mouse assessed as effect on manganese level in brain per gram of organ at 0.4 mmol/kg, ip qd for 5 days", "assay_type": "organism-based", "details": "in vivo, 120 h"}, "Brain [19]": {"test_system": "Brain", "assay": "Toxicity in mouse assessed as effect on calcium level in brain per gram of organ at 0.4 mmol/kg, ip qd for 5 days", "assay_type": "organism-based", "details": "in vivo, 120 h"}, "Liver [20]": {"test_system": "Liver", "assay": "Toxicity in mouse assessed as effect on iron level in liver per gram of organ at 0.4 mmol/kg, ip qd for 5 days", "assay_type": "organism-based", "details": "in vivo, 120 h"}, "Liver [21]": {"test_system": "Liver", "assay": "Toxicity in mouse assessed as effect on copper level in liver per gram of organ at 0.4 mmol/kg, ip qd for 5 days", "assay_type": "organism-based", "details": "in vivo, 120 h"}, "Liver [22]": {"test_system": "Liver", "assay": "Toxicity in mouse assessed as effect on zinc level in liver per gram of organ at 0.4 mmol/kg, ip qd for 5 days", "assay_type": "organism-based", "details": "in vivo, 120 h"}, "Liver [23]": {"test_system": "Liver", "assay": "Toxicity in mouse assessed as effect on manganese level in liver per gram of organ at 0.4 mmol/kg, ip qd for 5 days", "assay_type": "organism-based", "details": "in vivo, 120 h"}, "Liver [24]": {"test_system": "Liver", "assay": "Toxicity in mouse assessed as effect on calcium level in liver per gram of organ at 0.4 mmol/kg, ip qd for 5 days", "assay_type": "organism-based", "details": "in vivo, 120 h"}, "Kidney [25]": {"test_system": "Kidney", "assay": "Toxicity in mouse assessed as effect on iron level in kidney per gram of organ at 0.4 mmol/kg, ip qd for 5 days", "assay_type": "organism-based", "details": "in vivo, 120 h"}, "Kidney [26]": {"test_system": "Kidney", "assay": "Toxicity in mouse assessed as effect on copper level in kidney per gram of organ at 0.4 mmol/kg, ip qd for 5 days", "assay_type": "organism-based", "details": "in vivo, 120 h"}, "Kidney [27]": {"test_system": "Kidney", "assay": "Toxicity in mouse assessed as effect on zinc level in kidney per gram of organ at 0.4 mmol/kg, ip qd for 5 days", "assay_type": "organism-based", "details": "in vivo, 120 h"}, "Kidney [28]": {"test_system": "Kidney", "assay": "Toxicity in mouse assessed as effect on manganese level in kidney per gram of organ at 0.4 mmol/kg, ip qd for 5 days", "assay_type": "organism-based", "details": "in vivo, 120 h"}, "Kidney [29]": {"test_system": "Kidney", "assay": "Toxicity in mouse assessed as effect on calcium level in kidney per gram of organ at 0.4 mmol/kg, ip qd for 5 days", "assay_type": "organism-based", "details": "in vivo, 120 h"}, "Mus musculus": {"test_system": "Mus musculus", "assay": "Toxicity in mouse assessed as change in bodyweight at 0.4 mmol/kg, ip qd for 5 days", "assay_type": "organism-based", "details": "in vivo, 120 h", "outline": "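Lead-loaded mice were given normal saline vehicle or test agent at 0.4 mmol/kg. Body weights were recorded and compared with the NS group to assess growth.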"}},
  "data": [
    {"compound": "CC1(C)SC(C(=O)O)C(C(=O)N[C@@H](CC(=O)O)C(=O)O)S1", "note": "(stereo not given in full)", "values": [
      {"measurement": "Activity", "setting": "Brain [1]", "value": 56.37, "unit": "µg/g"},
      {"measurement": "Activity", "setting": "Femur [2]", "value": 11.1, "unit": "µg/g"},
      {"measurement": "Activity", "setting": "Brain [3]", "value": 1.22, "unit": "µg/g"},
      {"measurement": "Activity", "setting": "Kidney [4]", "value": 7.09, "unit": "µg/g"},
      {"measurement": "Activity", "setting": "Liver [5]", "value": 3.82, "unit": "µg/g"},
      {"measurement": "Activity", "setting": "[6]", "value": 4.8, "unit": "µg/g"},
      {"measurement": "Activity", "setting": "[7]", "value": 2.83, "unit": "µg/g"},
      {"measurement": "Activity", "setting": "Femur [8]", "value": 9.64, "unit": "µg/g"},
      {"measurement": "Activity", "setting": "Femur [9]", "value": 17.21, "unit": "µg/g"},
      {"measurement": "Activity", "setting": "Brain [10]", "value": 0.84, "unit": "µg/g"},
      {"measurement": "Activity", "setting": "Brain [11]", "value": 1.69, "unit": "µg/g"},
      {"measurement": "Activity", "setting": "Kidney [12]", "value": 5.9, "unit": "µg/g"},
      {"measurement": "Activity", "setting": "Kidney [13]", "value": 7.68, "unit": "µg/g"},
      {"measurement": "Activity", "setting": "Liver [14]", "value": 2.77, "unit": "µg/g"},
      {"measurement": "Activity", "setting": "Liver [15]", "value": 5.81, "unit": "µg/g"},
      {"measurement": "Activity", "setting": "Brain [16]", "value": 2.4, "unit": "µg/g"},
      {"measurement": "Activity", "setting": "Brain [17]", "value": 34.8, "unit": "µg/g"},
      {"measurement": "Activity", "setting": "Brain [18]", "value": 0.78, "unit": "µg/g"},
      {"measurement": "Activity", "setting": "Brain [19]", "value": 68.28, "unit": "µg/g"},
      {"measurement": "Activity", "setting": "Liver [20]", "value": 154.86, "unit": "µg/g"},
      {"measurement": "Activity", "setting": "Liver [21]", "value": 3.61, "unit": "µg/g"},
      {"measurement": "Activity", "setting": "Liver [22]", "value": 37.69, "unit": "µg/g"},
      {"measurement": "Activity", "setting": "Liver [23]", "value": 1.35, "unit": "µg/g"},
      {"measurement": "Activity", "setting": "Liver [24]", "value": 59.89, "unit": "µg/g"},
      {"measurement": "Activity", "setting": "Kidney [25]", "value": 93.98, "unit": "µg/g"},
      {"measurement": "Activity", "setting": "Kidney [26]", "value": 3.53, "unit": "µg/g"},
      {"measurement": "Activity", "setting": "Kidney [27]", "value": 27.89, "unit": "µg/g"},
      {"measurement": "Activity", "setting": "Kidney [28]", "value": 1.32, "unit": "µg/g"},
      {"measurement": "Activity", "setting": "Kidney [29]", "value": 76.47, "unit": "µg/g"},
      {"measurement": "Activity", "setting": "Mus musculus", "value": 31.1, "unit": "g"}
    ]}
  ]
}
